# Columns and labels:
# HeLa = test: Antiproliferative activity against human HeLa cells after 72 hrs by Coulter counter method; type: functional, cell-based
# Method in brief: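 Cell count assay in 96-well microtiter plates; (5–7.5) × 10⁴ tumor cells per well plus test compound. Cells proliferated at 37 °C in humidified CO₂-controlled atmosphere, 48 h for murine leukemia L1210, 72 h for human lymphocytic CEM and cervix carcinoma HeLa. Counted by Coulter counter; IC₅₀ is the concentration that inhibits proliferation by 50%.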
# EKVX = test: Cytotoxicity against human EKVX cells after 48 hrs by SRB assay; type: functional; details: for GI50: read-out: pGI50 (converted)
# HOP-92 [1] = test: Cytotoxicity against human HOP92 cells after 48 hrs by SRB assay; type: functional; details: HOP-92, 48 h; for GI50: read-out: pGI50 (converted)
# SF-268 = test: Cytotoxicity against human SF268 cells after 48 hrs by SRB assay; type: functional; details: SF-268, 48 h; for GI50: read-out: pGI50 (converted)
# OVCAR-5 = test: Cytotoxicity against human OVCAR5 cells after 48 hrs by SRB assay; type: functional; details: OVCAR-5, 48 h; for GI50: read-out: pGI50 (converted)
# SK-OV-3 = test: Cytotoxicity against human SKOV3 cells after 48 hrs by SRB assay; type: functional; details: SK-OV-3, 48 h; for GI50: read-out: pGI50 (converted)
# RXF 393 [2] = test: Cytotoxicity against human RXF393 cells after 48 hrs by SRB assay; type: functional; details: RXF 393, 48 h; for GI50: read-out: pGI50 (converted)
# SN12C = test: Cytotoxicity against human SN12C cells after 48 hrs by SRB assay; type: functional; details: for CC50: read-out: pLC50 (the source's name) (converted)
# MCF7 = test: Cytotoxicity against human MCF7 cells after 48 hrs by SRB assay; type: functional; details: MCF7, 48 h; for GI50: read-out: pGI50 (converted)
# HL-60(TB) = test: Growth inhibition of human HL-60(TB) cells assessed as cell growth at 10^-8 M incubated for 48 hrs by sulforhodamine B assay relative to control; type: functional; details: HL-60, 48 h, read-out: Activity
# A549 [3] = test: Growth inhibition of human A549/ATCC cells assessed as cell growth at 10^-8 M incubated for 48 hrs by sulforhodamine B assay relative to control; type: functional; details: A549, 48 h, read-out: Activity
# KM12 = test: Growth inhibition of human KM12 cells assessed as cell growth at 10^-8 M incubated for 48 hrs by sulforhodamine B assay relative to control; type: functional; details: KM12, 48 h, read-out: Activity
# BT-549 [4] = test: Growth inhibition of human BT549 cells assessed as cell growth at 10^-8 M incubated for 48 hrs by sulforhodamine B assay relative to control; type: functional; details: BT-549, 48 h, read-out: Activity
# SR = test: Growth inhibition of human SR cells assessed as cell growth at 10^-7 M incubated for 48 hrs by sulforhodamine B assay relative to control; type: functional; details: read-out: Activity
# A549 [5] = test: Growth inhibition of human A549/ATCC cells assessed as cell growth at 10^-7 M incubated for 48 hrs by sulforhodamine B assay relative to control; type: functional; details: A549, 48 h, read-out: Activity
# COLO 205 = test: Growth inhibition of human COLO205 cells assessed as cell growth at 10^-7 M incubated for 48 hrs by sulforhodamine B assay relative to control; type: functional; details: COLO 205, 48 h, read-out: Activity
# SK-MEL-2 = test: Growth inhibition of human SK-MEL-2 cells assessed as cell growth at 10^-7 M incubated for 48 hrs by sulforhodamine B assay relative to control; type: functional; details: SK-MEL-2, 48 h, read-out: Activity
# OVCAR-8 = test: Growth inhibition of human OVCAR8 cells assessed as cell growth at 10^-7 M incubated for 48 hrs by sulforhodamine B assay relative to control; type: functional; details: OVCAR-8, 48 h, read-out: Activity
# A498 = test: Growth inhibition of human A498 cells assessed as cell growth at 10^-7 M incubated for 48 hrs by sulforhodamine B assay relative to control; type: functional; details: A498, 48 h, read-out: Activity
# DU-145 = test: Growth inhibition of human DU145 cells assessed as cell growth at 10^-7 M incubated for 48 hrs by sulforhodamine B assay relative to control; type: functional; details: DU-145, 48 h, read-out: Activity
# BT-549 [6] = test: Growth inhibition of human BT549 cells assessed as cell growth at 10^-7 M incubated for 48 hrs by sulforhodamine B assay relative to control; type: functional; details: BT-549, 48 h, read-out: Activity
# RPMI-8226 = test: Growth inhibition of human RPMI8226 cells assessed as cell growth at 10^-6 M incubated for 48 hrs by sulforhodamine B assay relative to control; type: functional; details: RPMI-8226, 48 h, read-out: Activity
# HOP-92 [7] = test: Growth inhibition of human HOP92 cells assessed as cell growth at 10^-6 M incubated for 48 hrs by sulforhodamine B assay relative to control; type: functional; details: HOP-92, 48 h, read-out: Activity
# SF-539 = test: Growth inhibition of human SF539 cells assessed as cell growth at 10^-6 M incubated for 48 hrs by sulforhodamine B assay relative to control; type: functional; details: SF-539, 48 h, read-out: Activity
# M14 = test: Growth inhibition of human M14 cells assessed as cell growth at 10^-6 M incubated for 48 hrs by sulforhodamine B assay relative to control; type: functional; details: M14, 48 h, read-out: Activity
# RXF 393 [8] = test: Growth inhibition of human RXF393 cells assessed as cell growth at 10^-6 M incubated for 48 hrs by sulforhodamine B assay relative to control; type: functional; details: RXF 393, 48 h, read-out: Activity
# MOLT-4 = test: Growth inhibition of human MOLT4 cells assessed as cell growth at 10^-5 M incubated for 48 hrs by sulforhodamine B assay relative to control; type: functional; details: MOLT-4, 48 h, read-out: Activity
# SNB-19 = test: Growth inhibition of human SNB19 cells assessed as cell growth at 10^-5 M incubated for 48 hrs by sulforhodamine B assay relative to control; type: functional; details: SNB-19, 48 h, read-out: Activity
# Malme-3M = test: Growth inhibition of human MALME-3M cells assessed as cell growth at 10^-5 M incubated for 48 hrs by sulforhodamine B assay relative to control; type: functional; details: read-out: Activity
# MDA-MB-231 = test: Growth inhibition of human MDA-MB-231 cells assessed as cell growth at 10^-5 M incubated for 48 hrs by sulforhodamine B assay relative to control; type: functional; details: MDA-MB-231, 48 h, read-out: Activity
# U-251 = test: Growth inhibition of human U251 cells assessed as cell growth at 10^-4 M incubated for 48 hrs by sulforhodamine B assay relative to control; type: functional; details: U-251, 48 h, read-out: Activity
# [9] = read-out: LC50 (the source's name)
# [10] = read-out: pLC50 (the source's name) (converted)
structure (smiles),measurement,setting,value
C#C[C@@]1(O)[C@@H](CO)O[C@@H](n2cc(F)c3c(N)ncnc32)[C@@H]1O,IC50,HeLa,0.15 µM
same,CC50,EKVX; [9],> 100 µM
same,TGI,EKVX; read-out: TGI,11.3 µM
same,GI50,EKVX,0.676 µM
same,TGI,EKVX; read-out: pTGI (converted),11.2 µM
same,CC50,HOP-92 [1]; [9],> 100 µM
same,GI50,HOP-92 [1],0.038 µM
same,CC50,SF-268; [9],> 100 µM
same,TGI,SF-268; read-out: TGI,78.3 µM
same,GI50,SF-268,0.759 µM
same,TGI,SF-268; read-out: pTGI (converted),77.6 µM
same,CC50,OVCAR-5; [9],> 100 µM
same,TGI,OVCAR-5; read-out: TGI,> 100 µM
same,GI50,OVCAR-5,1.78 µM
same,TGI,OVCAR-5; read-out: pTGI (converted),> 100 µM
same,CC50,SK-OV-3; [9],> 100 µM
same,TGI,SK-OV-3; read-out: TGI,2.09 µM
same,GI50,SK-OV-3,0.288 µM
same,TGI,SK-OV-3; read-out: pTGI (converted),2.09 µM
same,CC50,RXF 393 [2]; [9],> 100 µM
same,TGI,RXF 393 [2]; read-out: TGI,2.99 µM
same,GI50,RXF 393 [2],0.724 µM
same,TGI,RXF 393 [2]; read-out: pTGI (converted),3.02 µM
same,TGI,SN12C; read-out: TGI,4.74 µM
same,CC50,SN12C,> 100 µM
same,TGI,SN12C; read-out: pTGI (converted),4.79 µM
same,CC50,MCF7; [9],> 100 µM
same,GI50,MCF7,0.102 µM
same,growth at 0.01 µM,HL-60(TB),93%
same,growth at 0.01 µM,A549 [3],93%
same,growth at 0.01 µM,KM12,104%
same,growth at 0.01 µM,BT-549 [4],98%
same,growth at 0.1 µM,SR,65%
same,growth at 0.1 µM,A549 [5],92%
same,growth at 0.1 µM,COLO 205,81%
same,growth at 0.1 µM,SK-MEL-2,101%
same,growth at 0.1 µM,OVCAR-8,74%
same,growth at 0.1 µM,A498,95%
same,growth at 0.1 µM,DU-145,92%
same,growth at 0.1 µM,BT-549 [6],107%
same,growth at 1 µM,RPMI-8226,1%
same,growth at 1 µM,HOP-92 [7],24%
same,growth at 1 µM,SF-539,60%
same,growth at 1 µM,M14,29%
same,growth at 1 µM,RXF 393 [8],42%
same,growth at 10 µM,MOLT-4,2%
same,growth at 10 µM,SNB-19,7%
same,growth at 10 µM,Malme-3M,-34%
same,growth at 10 µM,MDA-MB-231,-24%
same,growth at 100 µM,U-251,-18%
C#C[C@@]1(O)[C@@H](CO)O[C@@H](n2ccc3c(N)ncnc32)[C@@H]1O,IC50,HeLa,0.88 µM
same,TGI,EKVX; read-out: TGI,5.43 µM
same,GI50,EKVX,1.51 µM
same,CC50,EKVX; [10],> 100 µM
same,TGI,EKVX; read-out: pTGI (converted),5.37 µM
same,TGI,HOP-92 [1]; read-out: TGI,5.56 µM
same,GI50,HOP-92 [1],2.04 µM
same,CC50,HOP-92 [1]; [10],22.9 µM
same,TGI,HOP-92 [1]; read-out: pTGI (converted),5.62 µM
same,TGI,SF-268; read-out: TGI,26.1 µM
same,GI50,SF-268,2.34 µM
same,CC50,SF-268; [10],> 100 µM
same,TGI,SF-268; read-out: pTGI (converted),26.3 µM
same,TGI,OVCAR-5; read-out: TGI,8.54 µM
same,GI50,OVCAR-5,3.09 µM
same,CC50,OVCAR-5; [10],> 100 µM
same,TGI,OVCAR-5; read-out: pTGI (converted),8.51 µM
same,TGI,SK-OV-3; read-out: TGI,5.24 µM
same,GI50,SK-OV-3,1.07 µM
same,CC50,SK-OV-3; [10],> 100 µM
same,TGI,SK-OV-3; read-out: pTGI (converted),5.25 µM
same,TGI,RXF 393 [2]; read-out: TGI,4.6 µM
same,GI50,RXF 393 [2],1.91 µM
same,CC50,RXF 393 [2]; [10],12.9 µM
same,TGI,RXF 393 [2]; read-out: pTGI (converted),4.57 µM
same,TGI,SN12C; read-out: TGI,3.91 µM
same,GI50,SN12C; read-out: pGI50 (converted),0.794 µM
same,CC50,SN12C,38 µM
same,TGI,SN12C; read-out: pTGI (converted),3.89 µM
same,TGI,MCF7; read-out: TGI,5.66 µM
same,GI50,MCF7,0.24 µM
same,CC50,MCF7; [10],85.1 µM
same,TGI,MCF7; read-out: pTGI (converted),5.62 µM
same,growth at 0.01 µM,HL-60(TB),97%
same,growth at 0.01 µM,A549 [3],100%
same,growth at 0.01 µM,KM12,98%
same,growth at 0.01 µM,BT-549 [4],89%
same,growth at 0.1 µM,SR,96%
same,growth at 0.1 µM,A549 [5],107%
same,growth at 0.1 µM,COLO 205,97%
same,growth at 0.1 µM,SK-MEL-2,90%
same,growth at 0.1 µM,OVCAR-8,106%
same,growth at 0.1 µM,A498,105%
same,growth at 0.1 µM,DU-145,98%
same,growth at 0.1 µM,BT-549 [6],102%
same,growth at 1 µM,RPMI-8226,44%
same,growth at 1 µM,HOP-92 [7],86%
same,growth at 1 µM,SF-539,88%
same,growth at 1 µM,M14,73%
same,growth at 1 µM,RXF 393 [8],88%
same,growth at 10 µM,MOLT-4,2%
same,growth at 10 µM,SNB-19,-15%
same,growth at 10 µM,Malme-3M,-25%
same,growth at 10 µM,MDA-MB-231,-20%
same,growth at 100 µM,U-251,-30%

# Source: ChEMBL document CHEMBL4270599, “Synthesis of a 3'-C-ethynyl-β-d-ribofuranose purine nucleoside library: Discovery of C7-deazapurine analogs as potent antiproliferative nucleosides” (Eur J Med Chem, 2018)
